Results taken from ChEMBL document CHEMBL5360543, “Designed multiple ligands for the treatment of type 2 diabetes mellitus and its complications: Discovery of (5-arylidene-4-oxo-2-thioxothiazolidin-3-yl)alkanoic acids active as novel dual-targeted PTP1B/AKR1B1 inhibitors” (Eur J Med Chem, 2023).
The source made the active and inactive calls. The rule behind the calls is not given here.

Tests used:
C2C12 [1] = test: Insulin-mimetic activity in mouse C2C12 cells assessed as stimulation of 2-NBDG uptake at 20 uM pretreated with compound and insulin for 15 mins followed by 2-NBDG addition and measured after 3 hrs by flow cytometry; assay type: functional, cell-based; settings: time 195.0 min
How it was run: (§1)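 C2C12 cells serum-starved 24 h, then 15 min with 10 nM insulin, 20 µM compound, or both. Washed, then 3 h in starvation medium containing 40 µM 2-NBDG. Trypsinized, washed, and fluorescence measured by flow cytometry. Quadruplicate; mean fluorescence ± SD.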

[2] = molecular target: T1, Tyrosine-protein phosphatase non-receptor type 2 (Homo sapiens, UniProt P17706); test: Inhibition of N-terminal polyHis-tagged human recombinant TC-PTPb (1 to 415 residues) expressed in Escherichia coli BL21(DE3)pLysS
T1 sequence (P17706 whole entry): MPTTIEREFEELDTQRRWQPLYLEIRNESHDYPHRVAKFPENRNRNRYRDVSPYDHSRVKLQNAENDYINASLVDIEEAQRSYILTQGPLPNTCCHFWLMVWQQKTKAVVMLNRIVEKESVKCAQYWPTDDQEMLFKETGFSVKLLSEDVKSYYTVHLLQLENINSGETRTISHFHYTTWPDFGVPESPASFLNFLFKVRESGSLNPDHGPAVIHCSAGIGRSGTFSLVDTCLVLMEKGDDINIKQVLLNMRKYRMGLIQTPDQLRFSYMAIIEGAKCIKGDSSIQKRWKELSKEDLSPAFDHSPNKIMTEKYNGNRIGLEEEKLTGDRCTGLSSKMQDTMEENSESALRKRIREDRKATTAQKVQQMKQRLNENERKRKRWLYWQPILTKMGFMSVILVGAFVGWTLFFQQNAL

[3] = molecular target: T2, Aldo-keto reductase family 1 member B1 (Homo sapiens, UniProt P15121); test: Ratio of Ki for human recombinant AKR1B1 expressed in Escherichia coli BL21(DE3)pLysS assessed as apparent dissociation constant for EI complex to Ki for human recombinant AKR1B1 expressed in Escherichia coli BL21(DE3)pLysS assessed as apparent dissociation constant for ESI complex
How it was run: (§2)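 AKR1B1 rates measured at varied L-idose concentrations with and without several inhibitor concentrations, then Lineweaver–Burk analysis. […] Tight binders fitted with the Morrison equation, KM for L-idose taken as 3.8 mM. At least three independent experiments.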

[4] = molecular target: T3, Tyrosine-protein phosphatase non-receptor type 1 (Homo sapiens, UniProt P18031); test: Inhibition of N-terminal polyHis-tagged human PTP1B1 (1 to 303 residues) expressed in Escherichia coli BL21(DE3)pLysS using pNPP as substrate by spectrophotometric analysis
T3 sequence (P18031 whole entry): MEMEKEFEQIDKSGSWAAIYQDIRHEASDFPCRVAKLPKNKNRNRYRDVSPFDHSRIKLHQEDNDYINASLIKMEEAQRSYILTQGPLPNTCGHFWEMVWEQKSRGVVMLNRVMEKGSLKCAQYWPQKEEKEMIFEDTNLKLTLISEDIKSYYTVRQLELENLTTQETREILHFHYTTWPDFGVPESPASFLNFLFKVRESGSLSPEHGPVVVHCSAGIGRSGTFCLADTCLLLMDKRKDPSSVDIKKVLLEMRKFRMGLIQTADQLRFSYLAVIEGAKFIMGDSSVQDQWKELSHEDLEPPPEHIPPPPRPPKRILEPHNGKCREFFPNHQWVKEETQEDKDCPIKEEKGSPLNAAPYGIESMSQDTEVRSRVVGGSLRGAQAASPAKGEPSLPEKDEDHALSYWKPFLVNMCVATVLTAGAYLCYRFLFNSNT
How it was run: (§3)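 His-tagged human PTP1B (1–303) from E. coli BL21(DE3)pLysS, assayed in 0.075 M β,β-dimethylglutarate pH 7.0 with 1 mM EDTA, 0.1 mM DTT and pNPP. Reaction stopped with 0.1 M KOH; p-nitrophenol read at 400 nm. IC50 from 15–16 inhibitor concentrations in triplicate, normalized to control, fitted by nonlinear regression. Single-point residual activity at 5 µM.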

C2C12 [5] = test: Cytotoxicity against mouse C2C12 cells assessed as reduction in cell viability at 20 uM incubated for 24 hrs by MTT assay; assay type: toxicity, cell-based; settings: c2c12, 24 h
How it was run: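 C2C12 myoblasts were differentiated for 96 h in DMEM with 2% horse serum, then held 24 h in complete medium with 20 µM compound, DMSO vehicle as control. MTT 0.5 mg/mL was added, cells lysed in DMSO, absorbance read, and values normalized to vehicle. Quadruplicate, mean ± SD (n = 4).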

[6] = molecular target: T2, Aldo-keto reductase family 1 member B1; test: Inhibition of human recombinant AKR1B1 expressed in Escherichia coli BL21(DE3)pLysS using L-idose as substrate by NADPH oxidation based absorbance analysis
C2C12 [7] = test: Effect on total Akt protein expression in mouse C2C12 cells at 20 uM incubated for 15 mins in presence of insulin by SDS-PAGE analysis; assay type: functional, cell-based
How it was run: (§4)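 C2C12 cells starved 24 h, then given 10 nM insulin, 20 µM compound, or both, for 15 min. Washed in cold PBS, lysed in 1X Laemmli buffer, run on SDS-PAGE, blotted to PVDF. Probed with antibodies to phospho-Akt and total Akt, with actin as loading control. Bands quantified; triplicate, mean ± SD (n = 3).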

[8] = molecular target: T2, Aldo-keto reductase family 1 member B1; test: Mixed non-competitive inhibition of human recombinant AKR1B1 expressed in Escherichia coli BL21(DE3)pLysS assessed as apparent dissociation constant for ESI complex using L-idose as substrate by secondary plot analysis; how it was run: as §2
[9] = molecular target: T2, Aldo-keto reductase family 1 member B1; test: Reversible inhibition of human recombinant AKR1B1 expressed in Escherichia coli BL21(DE3)pLysS assessed as recovery of enzyme activity using L-idose as substrate measured after extensive dialysis by NADPH oxidation based absorbance analysis; set-up: scale not given: the % may be the effect or the level left
[10] = molecular target: T2, Aldo-keto reductase family 1 member B1; test: Mixed non-competitive inhibition of human recombinant AKR1B1 expressed in Escherichia coli BL21(DE3)pLysS assessed as apparent dissociation constant for EI complex using L-idose as substrate by secondary plot analysis; how it was run: as §2
[11] = molecular target: T4, Tyrosine-protein phosphatase non-receptor type 1 (Mus musculus) (UniProt P35821); test: Inhibition of PTP1B in mouse C2C12 cells assessed as increase in Akt phosphorylation by measuring increase in ratio of pAkt to Akt at 20 uM treated for 15 mins by western blot analysis; assay type: cell-based; how it was run: as §4
T4 sequence (whole entry): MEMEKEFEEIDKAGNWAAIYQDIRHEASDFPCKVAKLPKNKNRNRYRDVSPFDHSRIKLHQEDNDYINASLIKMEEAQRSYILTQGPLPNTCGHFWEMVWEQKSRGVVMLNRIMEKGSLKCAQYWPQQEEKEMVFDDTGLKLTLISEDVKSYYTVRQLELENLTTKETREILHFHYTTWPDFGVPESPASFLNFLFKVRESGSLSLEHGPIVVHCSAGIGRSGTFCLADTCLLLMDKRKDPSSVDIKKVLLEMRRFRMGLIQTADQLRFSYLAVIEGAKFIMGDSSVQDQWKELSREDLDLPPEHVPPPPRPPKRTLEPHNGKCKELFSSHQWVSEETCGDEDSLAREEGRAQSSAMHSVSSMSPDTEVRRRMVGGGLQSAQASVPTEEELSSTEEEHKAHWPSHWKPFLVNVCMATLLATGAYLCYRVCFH

[12] = molecular target: T4, Tyrosine-protein phosphatase non-receptor type 1 (Mus musculus); test: Inhibition of PTP1B in mouse C2C12 cells assessed as potentiation of insulin-induced Akt phosphorylation by measuring increase in ratio of pAkt to Akt at 20 uM treated for 15 mins in presence of insulin by western blot analysis; assay type: cell-based; how it was run: as §4
[13] = molecular target: T3, Tyrosine-protein phosphatase non-receptor type 1; test: Mixed non-competitive inhibition of N-terminal polyHis-tagged human PTP1B1 (1 to 303 residues) expressed in Escherichia coli BL21(DE3)pLysS assessed as apparent dissociation constant for EI complex using pNPP as substrate by Lineweaver-Burk plot analysis
How it was run: (§5)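 PTP1B initial pNPP hydrolysis rates measured at seven pNPP concentrations (0.5–25 mM) and at least three inhibitor concentrations, in triplicate. Data fitted to Michaelis–Menten; KM and Vmax dependence on inhibitor analysed by Lineweaver–Burk plots.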

C2C12 [14] = test: Effect on total Akt protein expression in mouse C2C12 cells at 20 uM incubated for 15 mins by SDS-PAGE analysis; assay type: functional, cell-based; how it was run: as §4
[15] = molecular target: T5, Tyrosine-protein phosphatase non-receptor type 1 (Homo sapiens) (UniProt P18031); test: Reversible inhibition of N-terminal polyHis-tagged human PTP1B1 (1 to 303 residues) expressed in Escherichia coli BL21(DE3)pLysS using pNPP as substrate pretreated with enzyme for 60 mins followed by 400-fold dilution with buffer containing substrate and measured after 15 mins by spectrophotometric analysis; settings: time 75.0 min
T5 sequence (whole entry): T3 sequence (P18031 whole entry)
How it was run: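 PTP1B incubated 60 min at 37 °C with saturating inhibitor, then diluted 400-fold into assay buffer containing 2.5 mM pNPP. Stopped after 15 min with 0.2 M KOH; absorbance read at 400 nm. Normalized to enzyme diluted with DMSO; mean ± SEM (n = 3).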

C2C12 [16] = test: Insulin-mimetic activity in mouse C2C12 cells assessed as stimulation of 2-NBDG uptake at 20 uM pretreated with compound for 15 mins followed by 2-NBDG addition and measured after 3 hrs by flow cytometry; assay type: functional, cell-based; settings: time 195.0 min; how it was run: as §1
[17] = molecular target: T3, Tyrosine-protein phosphatase non-receptor type 1; test: Mixed non-competitive inhibition of N-terminal polyHis-tagged human PTP1B1 (1 to 303 residues) expressed in Escherichia coli BL21(DE3)pLysS assessed as apparent dissociation constant for ESI complex using pNPP as substrate by Lineweaver-Burk plot analysis; how it was run: as §5
Homo sapiens = species on record: Homo sapiens; test: Selectivity index, ratio of IC50 for inhibition of N-terminal polyHis-tagged human recombinant TC-PTPb (1 to 415 residues) expressed in Escherichia coli BL21(DE3)pLysS to IC50 for inhibition of N-terminal polyHis-tagged human PTP1B1 (1 to 303 residues) expressed in Escherichia coli BL21(DE3)pLysS
[18] = molecular target: T5, Tyrosine-protein phosphatase non-receptor type 1 (Homo sapiens); test: Inhibition of N-terminal polyHis-tagged human PTP1B1 (1 to 303 residues) expressed in Escherichia coli BL21(DE3)pLysS assessed as enzyme residual activity using pNPP as substrate at 5 uM by spectrophotometric analysis; how it was run: as §3

IC50 [2] [µM] | Ratio Ki [3] | IC50 [4] [µM] | IC50 [6] [µM] | Ki [8] [µM] | Activity [9] [%] | Ki [10] [µM] | inhibition [11] | inhibition [12] | Ki [13] [µM] | inhibition [15] | Ki [17] [µM] | Ratio IC50 (Homo sapiens) | Activity [18] [%] | SMILES | Activity (C2C12 [1]) | Activity (C2C12 [5]) | Activity (C2C12 [7]) | Activity (C2C12 [14]) | Activity (C2C12 [16])
25.8 | 2 | 3.2 | 2.1 | 1.1 | > 90 | 4 | Active | Active | 0.9 | Active | 6.6 | 8 |  | O=C(O)CCN1C(=O)/C(=C/c2cccc(OCCCCc3ccccc3)c2)SC1=S | Active | Non-Toxic | inactive | inactive | Active
9.1 |  | 2.9 | 60.7 |  |  |  | Active | Active | 0.6 | Active | 2.4 |  |  | O=C(O)CCN1C(=O)/C(=C/c2ccc(OCCCCc3ccccc3)cc2)SC1=S |  | Non-Toxic |  |  | 
 |  |  | 3.9 |  |  |  |  |  |  |  |  |  | 74.4 | O=C(O)CCN1C(=O)/C(=C/c2ccc(OCCCOc3ccccc3)cc2)SC1=S |  |  |  |  | 
